# Calls of active or inactive are those of the source.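 The calls were made as follows, unless noted: active = fluorescence slope after compound addition differing from the mean of all tested samples at 99.7% confidence, mostly higher but some lower; inactive = the rest.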
# Experiments:
# [1] = inhibitors of TNFa-induced NFkB p65 translocation, primary screen, imaging, HUVEC, MLSMR starter and 10KST1 sets (AID 438;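 active = inhibition above 20% together with a positive visual image hit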;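 also: compound added about 3h40 before a 20 min TNFalpha stimulation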;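 as to inhibition: signal is the nuclear over cytoplasmic p65 intensity ratio per well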); settings: HUVEC TNFa-induced p65 nuclear translocation; cell count: measured here: nuclei count (cytotoxicity indicator), at 2.08 µM; inhibition: at 2 µM, stronger effect = higher value, 0% TNFa-plus-vehicle, 100% no-TNFa wells
# [2] = reduction of polyQ htt aggregates in cells – imaging, exon1htt(103Q)mCFP cells, high-content imaging, primary screen (AID 483;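 active = visual image review flags a hit and inhibition of aggregation exceeds 20%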;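 also: compound exposure lasted 3 days before fixation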;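 as to nuclei count: percent of the per-plate median nuclei count of sample wells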); settings: exon1htt(103Q)mCFP cell line, aggregate imaging, at 2 µM; inhibition of aggregation: stronger effect = higher value; nuclei count: measured here: cell count, toxicity
# [3] = endothelial E-selectin expression blockers – imaging, HUVEC, immunofluorescence, MLSMR starter and 10KST1 sets, primary screen (AID 487;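 active = visually confirmed hit in the image check and inhibition above 20%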;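 as to inhibition: signal is fraction of cell area covered by stained E-selectin grains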;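 as to nuclei count: 100% = median nuclei count of all wells on the same plate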); settings: HUVEC TNFalpha-induced E-selectin immunofluorescence imaging, at 2 µM; inhibition: stronger effect = higher value; nuclei count: measured here: cell number, toxicity
# [4] = molecular target: Voltage-gated potassium channel subunit beta-2 (Rattus norvegicus) (UniProt P62483); test: inhibitors of rat Kvbeta2 reductase activity – biochemical, NADPH fluorescence, primary screen (AID 622;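 active = fluorescence slope higher than the sample average by over 3 SD, cut at about -0.22 in these data, passing the limit was not always enough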;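 also: slope of raw intensity against log time taken from 70 to 1610 s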); settings: recombinant KvBeta, 4-cyanobenzaldehyde reduction, at 10 µM, stronger effect = higher value
# Voltage-gated potassium channel subunit beta-2 (Rattus norvegicus), sequence (P62483 whole entry, looked up): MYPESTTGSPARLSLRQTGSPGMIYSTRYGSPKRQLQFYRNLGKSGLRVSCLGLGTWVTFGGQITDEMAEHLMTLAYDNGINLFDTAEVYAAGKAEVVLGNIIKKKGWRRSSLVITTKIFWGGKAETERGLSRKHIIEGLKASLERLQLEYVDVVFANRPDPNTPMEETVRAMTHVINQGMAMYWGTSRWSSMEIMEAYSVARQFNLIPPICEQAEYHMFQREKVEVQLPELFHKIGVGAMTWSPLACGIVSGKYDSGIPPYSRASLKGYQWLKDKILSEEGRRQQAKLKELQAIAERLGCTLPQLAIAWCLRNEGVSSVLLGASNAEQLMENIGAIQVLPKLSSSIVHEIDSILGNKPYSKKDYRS
# [5] = molecular target: Voltage-gated potassium channel subunit beta-2 (Rattus norvegicus) (UniProt P62483); test: enhancers of rat Kvbeta2 NADPH turnover – biochemical, NADPH fluorescence, primary screen (AID 623;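 active = NADPH fluorescence slope more negative than the mean of all samples by about 3 SD, 99.7% confidence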;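 also: fluorescence intensity change per second fitted from 20 to 320 s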); settings: Recombinant KvBeta, NADPH fluorescence decrease slope, 10 min; at 10 µM; stronger effect = lower value
# [6] = molecular target: Muscarinic acetylcholine receptor M4 (Homo sapiens) (UniProt P08173); test: M4-linked GIRK flux change, two-sided – cell-based, HEK293 M4/GIRK, thallium flux, BTC-AM, M4 allosteric agonist project, primary screen (AID 625); settings: at 10 µM, actives lie on both sides;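 also: thallium influx through GIRK channels coupled to M4 in HEK293 cells with BTC-AM dye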
# Muscarinic acetylcholine receptor M4 (Homo sapiens), sequence (P08173 whole entry, looked up): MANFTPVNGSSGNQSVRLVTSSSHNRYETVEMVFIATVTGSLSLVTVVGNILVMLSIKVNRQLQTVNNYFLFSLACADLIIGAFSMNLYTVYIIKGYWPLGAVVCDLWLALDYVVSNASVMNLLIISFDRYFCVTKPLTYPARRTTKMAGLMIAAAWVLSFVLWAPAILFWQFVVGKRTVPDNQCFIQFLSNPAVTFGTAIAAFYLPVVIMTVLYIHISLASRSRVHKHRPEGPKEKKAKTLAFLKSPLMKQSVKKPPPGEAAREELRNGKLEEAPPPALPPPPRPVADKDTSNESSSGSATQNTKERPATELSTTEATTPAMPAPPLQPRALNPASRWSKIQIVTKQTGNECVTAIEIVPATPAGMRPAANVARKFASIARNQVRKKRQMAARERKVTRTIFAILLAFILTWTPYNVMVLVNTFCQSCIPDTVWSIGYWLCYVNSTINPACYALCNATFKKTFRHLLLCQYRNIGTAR
# Procedure, shortened: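 Material: HEK293 cells with M4 receptor and GIRK channels; Times: cells overnight at 37 °C, BTC-AM loading 1 h, reads 2 min total; Technique: kinetic BTC-AM fluorescence sampled at 1 Hz, 10 s pre-addition baseline; Read-out basis: slope over 15–24 s of trace normalized to starting intensity; Controls: carbachol positive, DMSO negative.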
# [7] = blockers of RIG-like receptor reporter activation – cell-based, Sendai virus stimulus, luciferase, 10K MLSCN set, TLR/RLR signaling modifier project, primary screen (AID 602276;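 active = inhibition at or above 50% at 10 µM; inactive = inhibition below 50%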;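 also: firefly luciferase from ISG56 promoter only with Renilla not read in this screen; 0% = Sendai virus plus DMSO and 100% = medium plus DMSO without virus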); settings: HEK293 RL24 IRF3 luciferase reporter, at 10 µM, stronger effect = higher value
# [8] = TLR3 IRF3 reporter activation blockers – cell-based, poly I:C stimulus, luciferase, 10K MLSCN set, primary screen (AID 602277;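 active = inhibition of the reporter signal at or above 50%; inactive = inhibition below 50%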); settings: HEK293-TLR3 RL24 IRF3 luciferase reporter, at 10 µM, stronger effect = higher value
SMILES,cell count [1],inhibition [1],inhibition of aggregation [2],nuclei count [2],inhibition [3],nuclei count [3],fluorescence slope [4],NADPH fluorescence slope [5],fluorescence slope [6],inhibition [7],inhibition [8]
Cn1c(SCC(N)=O)nnc1C1CCN(S(=O)(=O)c2ccccc2C(F)(F)F)CC1,554,-12.3% (inactive),4% (inactive),88.2%,33.9% (inactive),96.6%,-0.214 (inactive),-3.4e-05 (inactive),0.00588 (inactive),10.8% (inactive),19.2% (inactive)
CCOc1ccc(N2CC(C(=O)Nc3ccc(F)cc3F)CC2=O)cc1 (stereo not drawn),847,10.1% (inactive),7.4% (inactive),92.8%,-3.5% (inactive),99.9%,-0.587 (inactive),2.2e-05 (inactive),0.00677 (inactive),6.56% (inactive),26.2% (inactive)
CCC(C)(C)n1nnnc1C(c1ccccc1OC)N1CCSCC1 (stereo not drawn),252,-16.3% (inactive),6.6% (inactive),106%,32.4% (inactive),53.7%,-0.555 (inactive),-4.3e-05 (inactive),0.00476 (inactive),6.1% (inactive),23.7% (inactive)
O=C(NCCCN1CCOCC1)C1CC(=O)N(CCc2ccccc2)C1 (stereo not drawn),295,-1% (inactive),0.4% (inactive),104%,-88% (inactive),117%,-0.545 (inactive),1.7e-05 (inactive),0.00479 (inactive),15.2% (inactive),22.3% (inactive)
CCN1CCN(Cc2ccc(NC(=O)Nc3ccc(SC)cc3)cc2)CC1,268,-1.7% (inactive),16.3% (inactive),97.3%,-52.1% (inactive),93.5%,-0.54 (inactive),-3.4e-05 (inactive),0.00398 (inactive),-29.9% (inactive),-81.3% (inactive)
COCCNC(=O)c1ccc(Cl)c(Cl)c1,283,-9.1% (inactive),-23.9% (inactive),119%,4.3% (inactive),116%,-0.486 (inactive),-4.2e-05 (inactive),0.00569 (inactive),-9.14% (inactive),-8.45% (inactive)
CCN1CCCC1CNCc1ccc(Cl)cc1Cl (stereo not drawn),474,13.6% (inactive),1.2% (inactive),87.1%,-106% (inactive),152%,-0.316 (inactive),-1.4e-06 (inactive),0.0068 (inactive),-5.98% (inactive),5.14% (inactive)
CCCCN(CCCNC(=O)C1CCN(S(=O)(=O)CC)CC1)c1ccccc1,547,7.2% (inactive),-2.7% (inactive),130%,-81.6% (inactive),165%,-0.441 (inactive),2.9e-05 (inactive),0.00466 (inactive),8.2% (inactive),25.8% (inactive)
CCC(=O)/C=C1\Sc2ccc(OC)cc2N1CCO,626,2.4% (inactive),-1.7% (inactive),93.6%,-28.2% (inactive),85.1%,-0.577 (inactive),-3.8e-05 (inactive),0.0067 (inactive),21.2% (inactive),9.17% (inactive)
COc1cc(-c2nnc(SCC(=O)c3ccc(C)cc3)o2)cc(OC)c1OC,378,1.7% (inactive),-8.1% (inactive),87.7%,28.9% (inactive),83.6%,-0.607 (inactive),2.5e-05 (inactive),0.00366 (inactive),-8.63% (inactive),-7.77% (inactive)
CCOC(=O)c1nn(-c2sc(C(=O)OC)c(C)c2C(=O)OC)cc1O,449,-6.2% (inactive),1% (inactive),94.5%,0.1% (inactive),108%,-0.518 (inactive),-3.7e-05 (inactive),0.00503 (inactive),20.5% (inactive),24.1% (inactive)
COc1ccccc1OC(=O)c1ccc2nsnc2c1,623,-11.4% (inactive),25% (inactive),87.8%,-75.4% (inactive),103%,-0.585 (inactive),-5.9e-05 (inactive),0.00471 (inactive),9.79% (inactive),99.7% (active)
O=C(c1ccc2c(c1)OCO2)N1CCNc2ccccc2C1,518,-0.5% (inactive),21.2% (inactive),91%,-14.3% (inactive),85.2%,-0.559 (inactive),-3.1e-05 (inactive),0.00561 (inactive),8.51% (inactive),2.68% (inactive)
